pKi: −log10 of the molar value.
Experiments:
Adenosine receptor A2a [1] = biological target: T1, Adenosine receptor A2a (Homo sapiens, UniProt P29274); assay: Displacement of [3H]2-[p-(2-carboxyethyl)phenylethylamino]-5'-N-ethylcarboxamido-adenosine from human A2A adenosine receptor expressed in HEK293 cell membranes after 60 mins
Adenosine receptor A2a [2] = biological target: T1, Adenosine receptor A2a; assay: Agonist activity at human A2A adenosine receptor expressed in CHO cells assessed as stimulation of forskolin-induced cAMP production at 10 uM preincubated for 45 mins prior forskolin treatment measured after 15 mins by liquid scintillation spectrometry relative to 2-[p-(2-carboxyethyl)phenylethylamino]-5'-N-ethylcarboxamido-adenosine; format: functional, cell-based
Procedure, shortened: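 CHO cells expressing human A2A AR; test compound at a single concentration of 10 µM; cyclic AMP production measured and expressed as mean percentage of the response to the full agonist CGS21680 (10 µM).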

Adenosine receptor A3 = biological target: T2, Adenosine receptor A3 (Homo sapiens, UniProt P0DMS8); assay: Displacement of [125I]N6-(4-amino-3-iodobenzyl)adenosine-5'-N-methyluronamide from human A3 adenosine receptor expressed in CHO cell membranes after 60 mins
T2 sequence (P0DMS8 whole entry): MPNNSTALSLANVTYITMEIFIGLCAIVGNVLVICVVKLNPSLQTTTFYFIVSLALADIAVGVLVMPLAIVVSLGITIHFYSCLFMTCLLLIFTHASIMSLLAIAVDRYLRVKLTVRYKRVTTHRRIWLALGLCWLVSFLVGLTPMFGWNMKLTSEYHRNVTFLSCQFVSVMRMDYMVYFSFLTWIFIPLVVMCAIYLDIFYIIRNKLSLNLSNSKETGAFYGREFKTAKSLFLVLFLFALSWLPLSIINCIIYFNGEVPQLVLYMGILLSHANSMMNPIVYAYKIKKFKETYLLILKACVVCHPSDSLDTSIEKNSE

Adenosine receptor A1 = biological target: T3, Adenosine receptor A1 (Homo sapiens, UniProt P30542); assay: Displacement of [3H]N6-phenylisopropyladenosine from human A1 adenosine receptor expressed in CHO cell membranes after 60 mins
T3 sequence (P30542 whole entry): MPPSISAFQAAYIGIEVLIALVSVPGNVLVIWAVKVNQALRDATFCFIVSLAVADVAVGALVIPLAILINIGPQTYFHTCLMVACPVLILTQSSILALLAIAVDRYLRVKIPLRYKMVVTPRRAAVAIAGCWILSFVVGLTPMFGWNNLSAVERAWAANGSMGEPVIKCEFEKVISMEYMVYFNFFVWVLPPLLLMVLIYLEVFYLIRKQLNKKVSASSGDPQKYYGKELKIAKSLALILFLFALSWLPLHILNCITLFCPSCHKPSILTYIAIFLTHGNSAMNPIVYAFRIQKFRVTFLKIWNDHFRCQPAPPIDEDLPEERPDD
Procedure, shortened: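 Membranes (40 µg/tube) from CHO cells stably expressing human A1 AR were incubated with 1 nM [3H]R-PIA in 50 mM Tris·HCl pH 7.4 with 10 mM MgCl2, at 25°C for 60 min. Nonspecific binding was defined with 10 µM CPA.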

[3] = Displacement of [1251]PAPAAPEC from A2A adenosine receptor expressed in bovine striatal membranes after 1 hr by gamma counting; format: cell membranes, Bos taurus, Striatum, Membrane
Adenosine receptor A2a [4] = biological target: T1, Adenosine receptor A2a; assay: Binding affinity to A2A adenosine receptor

T1 sequence (P29274 whole entry): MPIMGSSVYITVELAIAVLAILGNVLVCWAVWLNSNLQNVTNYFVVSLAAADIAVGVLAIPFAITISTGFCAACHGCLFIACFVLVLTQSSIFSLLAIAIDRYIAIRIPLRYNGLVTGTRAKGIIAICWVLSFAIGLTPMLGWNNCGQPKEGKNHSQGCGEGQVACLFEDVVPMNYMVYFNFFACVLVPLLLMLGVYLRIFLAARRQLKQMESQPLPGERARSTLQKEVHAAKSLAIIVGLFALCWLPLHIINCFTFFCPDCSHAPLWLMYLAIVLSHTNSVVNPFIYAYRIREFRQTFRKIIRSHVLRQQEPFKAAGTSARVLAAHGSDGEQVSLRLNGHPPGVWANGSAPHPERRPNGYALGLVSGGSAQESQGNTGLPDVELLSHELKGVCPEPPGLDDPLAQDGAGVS

| Structure (SMILES) | pKi (Adenosine receptor A2a [1]) | Emax (Adenosine receptor A2a [2]) [%] | pKi (Adenosine receptor A3) | pKi (Adenosine receptor A1) | pKi [3] | pKi (Adenosine receptor A2a [4]) |
| --- | --- | --- | --- | --- | --- | --- |
| CCNC(=O)[C@H]1O[C@@H](n2cnc3c(N)nc(NCCc4ccc(CCC(=O)N[C@@H](Cc5ccccc5)C(=O)O)cc4)nc32)[C@H](O)[C@@H]1O | 7.20 | 103 | 6.59 | 6.19 | – | – |
| CCNC(=O)[C@H]1O[C@@H](n2cnc3c(N)nc(NCCc4ccc(CCC(=O)N[C@@H](Cc5c[nH]cn5)C(=O)O)cc4)nc32)[C@H](O)[C@@H]1O | – | 105 | – | – | – | – |
| CCNC(=O)[C@H]1O[C@@H](n2cnc3c(N)nc(NCCc4ccc(CCC(=O)N[C@@H](CC(=O)O)C(=O)O)cc4)nc32)[C@H](O)[C@@H]1O | 6.74 | 94.8 | 5.84 | 5.72 | – | – |
| CCNC(=O)[C@H]1O[C@@H](n2cnc3c(N)nc(NCCc4ccc(CCC(=O)NCCNC(=S)Nc5ccc(N=C=S)cc5)cc4)nc32)[C@H](O)[C@@H]1O | – | – | – | – | 8.15 | – |
| O=C(NCCN1CCCCC1)c1nc(NCC(c2ccccc2)c2ccccc2)c2ncn([C@@H]3O[C@H](CO)[C@@H](O)[C@H]3O)c2n1 | – | – | – | – | – | 7.70 |
| CCNC(=O)[C@H]1O[C@@H](n2cnc3c(N)nc(NCCc4ccc(CCC(=O)N[C@@H](Cc5c[nH]c6ccccc56)C(=O)O)cc4)nc32)[C@H](O)[C@@H]1O | 7.14 | 95.8 | 6.70 | 5.97 | – | – |
| CCNC(=O)[C@H]1O[C@@H](n2cnc3c(N)nc(NCCc4ccc(CCC(=O)N[C@H](Cc5ccccc5)C(=O)O)cc4)nc32)[C@H](O)[C@@H]1O | 7.47 | 93.4 | 6.85 | 6.26 | – | – |
| CCNC(=O)[C@H]1O[C@@H](n2cnc3c(N)nc(NCCc4ccc(CCC(=O)N[C@@H](Cc5ccccc5)C(=O)OC)cc4)nc32)[C@H](O)[C@@H]1O | 6.80 | 111 | – | 5.97 | – | – |
| CCNC(=O)[C@H]1O[C@@H](n2cnc3c(N)nc(NCCc4ccc(CCC(=O)N[C@@H](CCCNC(=N)N)C(=O)O)cc4)nc32)[C@H](O)[C@@H]1O | – | 94.5 | – | – | – | – |
| CCNC(=O)[C@H]1O[C@@H](n2cnc3c(N)nc(NCCc4ccc(CCC(=O)N[C@H](CCCN=C(N)N)C(=O)O)cc4)nc32)[C@H](O)[C@@H]1O | 7.30 | – | 6.66 | 6.00 | – | – |
| CCNC(=O)[C@H]1O[C@@H](n2cnc3c(N)nc(NCCc4ccc(CCC(=O)N[C@@H](CCCN=C(N)N)C(=O)O)cc4)nc32)[C@H](O)[C@@H]1O | 7.00 | – | 6.21 | 5.95 | – | – |
| CCNC(=O)[C@H]1O[C@@H](n2cnc3c(N)nc(NCCc4ccc(CCC(=O)N[C@H](CCCNC(=N)N)C(=O)O)cc4)nc32)[C@H](O)[C@@H]1O | – | 94.7 | – | – | – | – |
| CCNC(=O)[C@H]1O[C@@H](n2cnc3c(N)nc(NCCc4ccc(CCC(=O)N[C@@H](Cc5cnc[nH]5)C(=O)O)cc4)nc32)[C@H](O)[C@@H]1O | 6.96 | – | 6.08 | 6.00 | – | – |
| CCNC(=O)[C@H]1O[C@@H](n2cnc3c(N)nc(NCCc4ccc(CCC(=O)N[C@H](Cc5c[nH]c6ccccc56)C(=O)O)cc4)nc32)[C@H](O)[C@@H]1O | 6.89 | 113 | 6.28 | 5.67 | – | – |
| CCNC(=O)[C@H]1C[C@@H](n2cnc3c(N[C@H](CC)Cc4sccc4Cl)ccnc32)[C@H](O)[C@@H]1O | – | – | – | – | – | 7.25 |
| CCNC(=O)[C@H]1O[C@@H](n2cnc3c(N)nc(NCCc4ccc(CCC(=O)N[C@H](CC(=O)O)C(=O)O)cc4)nc32)[C@H](O)[C@@H]1O | 6.96 | 94.3 | 6.10 | 5.93 | – | – |
| CCNC(=O)[C@H]1O[C@@H](n2cnc3c(N)nc(NCCc4ccc(CCC(=O)N[C@H](Cc5c[nH]c6ccccc56)C(=O)OC)cc4)nc32)[C@H](O)[C@@H]1O | 6.89 | 119 | 6.60 | 5.79 | – | – |
| CCNC(=O)[C@H]1O[C@@H](n2cnc3c(N)nc(NCCc4ccc(CCC(=O)N[C@H](Cc5ccccc5)C(=O)OC)cc4)nc32)[C@H](O)[C@@H]1O | 7.07 | 92.6 | – | 5.91 | – | – |
| CCNC(=O)[C@H]1O[C@@H](n2cnc3c(N)nc(NCCc4ccc(CCC(=O)N[C@@H](Cc5c[nH]c6ccccc56)C(=O)OC)cc4)nc32)[C@H](O)[C@@H]1O | 7.06 | 104 | 6.85 | 5.78 | – | – |
| CCNC(=O)[C@H]1O[C@@H](n2cnc3c(N)nc(NCCc4ccc(CCC(=O)N[C@H](Cc5c[nH]cn5)C(=O)O)cc4)nc32)[C@H](O)[C@@H]1O | 7.40 | 106 | 6.49 | 6.46 | – | – |
| COc1cc(OC)cc([C@@H](CNc2ncnc3c2ncn3[C@@H]2O[C@H](CO)[C@@H](O)[C@H]2O)c2ccccc2C)c1 | – | – | – | – | – | 6.77 |

From ChEMBL document CHEMBL1949672 (J Med Chem, 2012)
